Measured values from ChEMBL document CHEMBL1148770, “Conformation-activity relationship of neuropeptide S and some structural mutants: helicity affects their interaction with the receptor” (J Med Chem, 2007).
Square brackets hold non-standard residues; d marks the D form. Peptide text beside a SMILES is read from it. Aib = CC(C)(N)C(=O)O

Key:
Type in all cases: functional, cell-based
[1] = target: T1, Neuropeptide S receptor (Mus musculus) (UniProt Q8BZP8); assay: Agonist activity at mouse recombinant NPSR expressed in HEK293 cells assessed as calcium mobilization relative to baseline
T1 sequence (whole entry): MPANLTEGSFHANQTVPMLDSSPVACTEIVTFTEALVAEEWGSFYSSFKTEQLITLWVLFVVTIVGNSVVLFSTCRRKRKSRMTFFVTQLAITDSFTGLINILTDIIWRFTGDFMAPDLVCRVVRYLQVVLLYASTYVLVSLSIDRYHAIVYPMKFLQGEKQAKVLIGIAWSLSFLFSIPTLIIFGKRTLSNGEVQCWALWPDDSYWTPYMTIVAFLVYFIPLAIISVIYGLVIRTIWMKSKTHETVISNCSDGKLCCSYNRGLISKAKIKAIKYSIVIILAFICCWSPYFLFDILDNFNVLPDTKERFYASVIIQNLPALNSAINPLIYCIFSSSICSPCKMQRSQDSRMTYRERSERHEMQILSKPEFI
Summary of the method: (§1)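 HEK293 cells stably expressing mouse NPSR, grown in DMEM/10% FBS/2 mM glutamine/hygromycin at 37 °C, 5% CO2. Seeded 50,000 cells/well on poly-D-lysine; next day loaded 30 min at 37 °C with 3 µM Fluo-4 AM, 2.5 mM probenecid, 0.01% pluronic acid. Read in HBSS/20 mM HEPES/probenecid/Brilliant Black at ≈22 °C on FlexStation; peak fluorescence change as % baseline; logistic fit; ≥4 experiments in duplicate.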

Neuropeptide S receptor [2] = target: T2, Neuropeptide S receptor (Mus musculus, UniProt Q8BZP8); assay: Antagonist activity at mouse NPSR expressed in HEK293 cells assessed as inhibition of 100 nM hNPS-induced calcium mobilization
T2 sequence (Q8BZP8 whole entry): T1 sequence (whole entry)
Summary of the method: (§2)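 Mouse NPSR stably expressed in HEK293 cells, grown with hygromycin, then plated at 50 000 cells/well. Next day, cells were loaded for 30 min at 37 °C with 3 µM Fluo-4 AM, 2.5 mM probenecid and 0.01% pluronic acid. The assay buffer was HBSS with 20 mM HEPES, probenecid and 500 µM Brilliant Black. Fluorescence was read at about 22 °C. pIC50 came from a logistic fit of peak fluorescence (% of baseline). At least four experiments, each in duplicate.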

Neuropeptide S receptor [3] = target: T2, Neuropeptide S receptor; assay: Antagonist activity at mouse NPSR expressed in HEK293 cells assessed as inhibition of 10 nM hNPS-induced calcium mobilization; summary of the method: as §2
Neuropeptide S receptor [4] = target: T2, Neuropeptide S receptor; assay: Agonist activity at mouse recombinant NPSR expressed in HEK293 cells assessed as calcium mobilization; summary of the method: as §1

SMILES | Emax [1] | IC50 (Neuropeptide S receptor [2]) | IC50 (Neuropeptide S receptor [3]) | EC50 (Neuropeptide S receptor [4])
CSCC[C@H](NC(=O)CNC(=O)[C@@H](NC(=O)CNC(=O)[C@@H](NC(=O)C(C)(C)NC(=O)[C@H](CC(N)=O)NC(=O)[C@H](CCCNC(=N)N)NC(=O)[C@H](Cc1ccccc1)NC(=O)[C@@H](N)CO)C(C)C)[C@@H](C)O)C(=O)N[C@@H](CCCCN)C(=O)N[C@@H](CCCCN)C(=O)N[C@H](C(=O)N[C@@H](CO)C(=O)N[C@@H](Cc1ccccc1)C(=O)N[C@@H](CCC(N)=O)C(=O)N[C@@H](CCCNC(=N)N)C(=O)N[C@@H](C)C(=O)N[C@@H](CCCCN)C(=O)N[C@@H](CO)C(=O)O)[C@@H](C)O (H-SFRN[Aib]VGTGMKKTSFQRAKS-OH) | 65% | 1620 nM | 537 nM | 191 nM
CSCC[C@H](NC(=O)CNC(=O)[C@@H](NC(=O)CNC(=O)[C@@H](NC(=O)CNC(=O)[C@H](CC(N)=O)NC(=O)[C@H](CCCNC(=N)N)NC(=O)[C@H](Cc1ccccc1)NC(=O)C(C)(C)N)C(C)C)[C@@H](C)O)C(=O)N[C@@H](CCCCN)C(=O)N[C@@H](CCCCN)C(=O)N[C@H](C(=O)N[C@@H](CO)C(=O)N[C@@H](Cc1ccccc1)C(=O)N[C@@H](CCC(N)=O)C(=O)N[C@@H](CCCNC(=N)N)C(=O)N[C@@H](C)C(=O)N[C@@H](CCCCN)C(=O)N[C@@H](CO)C(=O)O)[C@@H](C)O (H-[Aib]FRNGVGTGMKKTSFQRAKS-OH) | 184% |  |  | 6.76 nM
